From PubChem BioAssay
KCNK3 inh: human KCNK3 channel inhibitors, primary screen, CHO cells, FluxOR thallium flux, B-score; Potassium channel subfamily K member 3 (Homo sapiens), O14649; FluxOR fluorescence; hits give low values; B-score at 10 µM; 340,000 tested, 0.84% active;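 active = B-score under library mean minus 4 SD, starting fluorescence ratio at most library mean plus 5 SD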;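 note: more negative B-score means stronger inhibition of thallium flux through KCNK3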
KCNQ1 pot: potentiators or activators of KCNQ1 channel, primary screen, cell-based, thallium flux, high-throughput | CHO-K1 KCNQ1, thallium flux FluxOR fluorescence; hits give high values | B-score at 10 µM | 310,000 tested, 0.35% active;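 active = fluorescence ratio B-score, a plate-corrected score, at least three library SD, with initial intensity B-score within 5 SD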
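System: Stable KCNQ1 CHO-K1 line | Incubation: 90 min dye loading and 20 min compound exposure, both at room temperature | Measure: Ratio B score | Medium: Assay buffer for compound exposure, DMSO matched across wells | Compound dosing: Single-concentration screen | Probe or stimulus: K+/Tl+ depolarizing stimulus | Measured by: Kinetic FluxOR fluorescence, 10 s baseline plus 110 s post-stimulus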
hERG rescue: hERG rescue from dofetilide block, primary screen, cell-based, CHO-hERG, FluxOR thallium flux, dofetilide IC70; 310,000 tested, 0.51% active; Voltage-gated inwardly rectifying potassium channel KCNH2 (Homo sapiens), Q12809; AID 1511, 2009; dofetilide IC70 present; activation (rescue from dofetilide block), less the hit threshold, % at 10 µM;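 active = activation above the mean of controls blocked by dofetilide plus 5 SD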;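 note: thallium influx through hERG after potassium depolarization seen as dye fluorescence rise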
Kir21 block: inhibitors of mouse Kir2.1 inward-rectifier potassium channel. Inward rectifier potassium channel 2 (Mus musculus), P35561. 310,000 tested, 0.85% active. HEK293-Kir2.1, FluxOR thallium flux fluorescence; hits give low values. B-score at 10 µM;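 active = fluorescence ratio B-score at or below minus 3 SD of library scores, with starting-brightness B-score within 2 SD, cut at about -4.2 in these data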;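 note: channel flux triggered by added potassium and thallium sulfate stimulus; B-score of peak minus minimum fluorescence over baseline after thallium stimulus; more negative B-score means stronger Kir2.1 block with less thallium influx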
Target sequence (P35561 whole entry, looked up): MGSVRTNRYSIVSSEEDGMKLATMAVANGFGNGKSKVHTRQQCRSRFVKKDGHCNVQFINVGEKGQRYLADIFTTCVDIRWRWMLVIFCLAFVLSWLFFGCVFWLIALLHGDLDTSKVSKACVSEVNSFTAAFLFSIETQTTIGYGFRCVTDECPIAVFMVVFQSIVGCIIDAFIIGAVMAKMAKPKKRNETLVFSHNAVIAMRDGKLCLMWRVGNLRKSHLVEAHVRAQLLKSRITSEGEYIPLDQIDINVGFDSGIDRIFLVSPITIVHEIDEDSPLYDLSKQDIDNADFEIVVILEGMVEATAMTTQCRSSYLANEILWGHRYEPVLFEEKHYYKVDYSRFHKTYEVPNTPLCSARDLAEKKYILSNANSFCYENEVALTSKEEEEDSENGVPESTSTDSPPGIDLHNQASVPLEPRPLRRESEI
KCNQ1 inh: inhibitors of human KCNQ1 channel, primary screen, cell-based, thallium flux, high-throughput. Potassium voltage-gated channel subfamily KQT member 1 (Homo sapiens), P51787. CHO-K1 KCNQ1, FluxOR thallium flux fluorescence; hits give high values. B-score at 10 µM. 310,000 tested, 1.3% active. AID 2642, 2010;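 active = compounds whose thallium flux B-score, printed positive for inhibition, exceeds three library SD while starting fluorescence stays within three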;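 note: channel opened by potassium depolarization with thallium stimulus after 20 min compound exposure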
KCNK9 inh: KCNK9 potassium channel inhibitors, primary screen, HEK293 cells, thallium flux. FluxOR thallium flux fluorescence; hits give low values. Potassium channel subfamily K member 9 (Homo sapiens), Q9NPC2. 310,000 tested, 1.2% active. B-score at 10 µM;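 active = ratio B-score over 3 SD below the library mean, with starting fluorescence within 5 SD of its mean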;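 note: negative B-score means less thallium flux so channel inhibition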
KCNK9 block conf: KCNK9 potassium channel inhibitors, confirmation, HEK293 cells, thallium flux, duplicate; shares compounds with KCNK9 inh; 4,900 tested, 43% active; inhibition, % at 10 µM; FluxOR thallium flux fluorescence;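 active = thallium signal inhibited by more than 5 SD of the compound-free buffer control wells, on both duplicate plates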
Kir2-1 spec: mouse Kir2.1 channel inhibition, confirmation, selectivity assay for KCNK9 modulator project, cell-based, HEK293, thallium flux; shares compounds with KCNK9 inh; Kir2.1 cells, FluxOR thallium flux fluorescence; inhibition, % at 10 µM; 4,900 tested, 4% active;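 active = thallium signal drop more than 5 SD beyond the mean of the no-compound control wells, seen in both duplicate plates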;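 note: signal is fluorescence rise after thallium addition divided by baseline fluorescence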
KCNK9 uninduced: thallium flux in non-induced HEK293 cells, confirmation, counter-screen for KCNK9 inhibitor project, cell-based, second counter screen, non-induced KCNK9-HEK293; shares compounds with KCNK9 inh; FluxOR thallium flux; inhibition, % at 10 µM; 4,900 tested, 40% active; AID 492997, 2010;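 active = thallium signal drop beyond 5 SD of the untreated control mean, on both duplicate plates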
Hits are given with their value; i = inactive; nt = no result shown. This is a sample that favours compounds with a hit; in the whole collection about 3.8% have one here.

SMILES | KCNK3 inh | KCNQ1 pot | hERG rescue | Kir21 block | KCNQ1 inh | KCNK9 inh | KCNK9 block conf | Kir2-1 spec | KCNK9 uninduced
COc1ccc(S(=O)(=O)N(C)C[C@H]2Oc3c(NS(=O)(=O)c4cn(C)cn4)cccc3C(=O)N([C@H](C)CO)C[C@@H]2C)cc1 | i | nt | nt | nt | nt | nt | nt | nt | nt
CC(C)CC1Nc2ncnc(N3CCCCC3)c2N(Cc2ccccc2)C1=O (centres undefined) | i | i | i | i | i | -9.1 | 39% | i | 38%
O=C(Nc1ccccc1N1CCCC1)C1CCN(S(=O)(=O)c2ccccc2C(F)(F)F)CC1 | i | i | i | i | i | i | nt | nt | nt
Cc1ccc(-c2ccc(=O)n(Cc3cccc(Br)c3)n2)cc1 | i | i | i | i | i | i | nt | nt | nt
Cc1ncc(CO)c(/C=N/NC(=O)c2ccccc2Br)c1O | i | i | i | i | i | i | nt | nt | nt
CCN(CC)CCCNC(=O)C1c2ccccc2Oc2ccccc21 | i | i | i | i | i | i | nt | nt | nt
O=C(Nc1nccs1)c1cn(-c2ccccc2)nc1-c1ccccc1 | i | i | i | i | i | i | nt | nt | nt
O=c1c2cc(Cl)ccc2nc(-c2ccccc2Cl)n1O | i | i | i | i | i | i | nt | nt | nt
COc1ccc(/C=C/C(=O)C2CC2)cc1COc1c(C)cccc1C | i | i | i | i | 8 | -11.4 | 48.5% | i | i
O=C(c1c[nH]c2ccccc12)N1CCOCC1 | i | i | i | i | i | i | nt | nt | nt
COc1ccc(NCc2nc3ccccc3n2CCOc2ccc(C)cc2)cc1 | i | i | i | i | i | -10.7 | 69.5% | 48.0% | 51.5%
CCc1ccc(S(=O)(=O)N2CCN(C(=O)c3cccnc3)CC2)cc1 | i | i | i | i | i | i | nt | nt | nt
CC(C)(CNC(=O)c1ccc(-c2ccccc2Cl)o1)N1CCOCC1 | i | i | i | i | i | i | nt | nt | nt
Cn1c(=O)c(C(=O)NCCCc2ccccc2)c(O)c2ccccc21 | i | i | i | i | i | i | i | i | 27.5%
Cc1ccc(OCCn2c(=S)[nH]c3ccccc32)c(C(C)C)c1 | i | i | i | i | i | i | i | 41.5% | i
COc1cccc(NC(=O)CN(C)C(=O)C2CCN(C(=O)c3ccccc3C)CC2)c1 | i | i | i | i | i | i | nt | nt | nt
CCc1ccc(-c2cc(C)no2)cc1S(=O)(=O)N1CCN(c2ccc(C(C)=O)cc2)CC1 | i | i | i | i | i | i | nt | nt | nt
C#Cc1cccc(C(=O)N2CCCC(C(=O)c3ccc(OC)cc3C)C2)c1 (centres undefined) | i | i | i | -4.3 | i | i | i | i | i
CCOC(=O)C(=CNc1ccc2c(c1)c1ccccc1n2CC)C(=O)OCC | i | i | i | i | i | i | nt | nt | nt
Cc1ccc2[nH]c(C)c(/C=C/c3cc[n+](C)cc3)c2c1 | i | i | i | i | i | -8.14 | 76.0% | 56.5% | 75.0%
O=C(NCC1CCCO1)c1ccc(NC(=O)c2cccc([N+](=O)[O-])c2)cc1 (centres undefined) | i | i | i | i | i | i | nt | nt | nt
CN(C)S(=O)(=O)c1ccc(N2CCCC2)c(C(=O)Nc2ccccc2OC(F)F)c1 | i | i | i | i | i | i | i | i | i
Oc1ccc2ccccc2c1C=NCc1ccccc1 | i | i | i | i | i | i | i | i | i
COc1ccc(C(=O)NC(=S)NCCc2ccccc2)cc1 | i | i | i | i | i | i | nt | nt | nt
